Experimental data from ChEMBL document CHEMBL1132442, “Preparation and characterization of novel trans-[PtCl(2)(amine)(isopropylamine)] compounds: cytotoxic activity and apoptosis induction in ras-transformed cells” (J Med Chem, 1999).

Assays:
[1] = system: Jurkat; assay: Cytotoxicity against human acute T-cell leukemia cell line JURKAT (obtained by MTT assay).; type: functional, cell-based
How it was run: (§1)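 MTT survival assay: compounds added to cultured cells at final 0–200 μM, read 24 h later by absorbance at 520 nm. IC50 from plots of % survival versus concentration (μM). Quadruplicate experiments. Compound stocks 1 mg/mL in PBS, freshly prepared.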

[2] = system: PAM212; assay: Cytotoxicity against murine keratinocytes transformed with the H-ras oncogene Pam212-ras (cis-DDP resistant) (obtained by MTT assay).; type: functional, cell-based, Mus musculus; how it was run: as §1
[3] = system: PAM212; assay: Cytotoxicity against normal murine keratinocytes Pam212 (obtained by MTT assay).; type: functional, cell-based, Mus musculus; how it was run: as §1
[4] = system: Vero; assay: Cytotoxicity against […] cell line VERO(obtained by MTT assay).; type: functional, cell-based, Chlorocebus sabaeus; how it was run: as §1
[5] = system: HeLa; assay: Cytotoxicity against human cervix epithelial carcinoma cell line HeLa (obtained by MTT assay).; type: functional, cell-based; how it was run: as §1
[6] = system: HL-60; assay: Cytotoxicity against human promyelocytic leukemia cell line HL-60 (obtained by MTT assay).; type: functional, cell-based; how it was run: as §1
[7] = system: Vero; assay: Cytotoxicity against […] cell line VERO (obtained by MTT assay).; type: functional, cell-based, Chlorocebus sabaeus; how it was run: as §1

Row | Substance | IC50 [1] [µM] | IC50 [2] [µM] | IC50 [3] [µM] | IC50 [4] [µM] | IC50 [5] [µM] | IC50 [6] [µM] | IC50 [7] [µM]
1 | CISPLATIN | 7 | 156 | 114 | 50 | 38 | 25 | –
2 | TRANSPLATIN | 22 | 164 | 123 | 148 | 89 | 50 | –
3 | Trans-[PtCl2(butylamine)(isopropylamine)] | 7 | 21 | 71 | 46 | 35 | 18 | –
4 | Trans-[PtCl2(dimethylamine)isopropylamine)] (tdmaipa) | 5 | 6 | 56 | – | 32 | 17 | 47
5 | Trans-[PtCl2(isopropylamine)(propylamine)] | 5 | 32 | 50 | 52 | 43 | 20 | –
